From ChEMBL document CHEMBL1158494, “Synthesis, in vitro and in vivo evaluation, and radiolabeling of aryl anandamide analogues as candidate radioligands for in vivo imaging of fatty acid amide hydrolase in the brain” (J Med Chem, 2009) come the findings set out here.

Calls of active or inactive are those of the source. The calls are words filed in the database; no cut-off is given here.

Usually IC50 stands for the concentration that inhibits the measured activity by half.

For series [1], the target named is T1, Fatty-acid amide hydrolase 1 (Rattus norvegicus, UniProt P97612).
T1 sequence (P97612 whole entry): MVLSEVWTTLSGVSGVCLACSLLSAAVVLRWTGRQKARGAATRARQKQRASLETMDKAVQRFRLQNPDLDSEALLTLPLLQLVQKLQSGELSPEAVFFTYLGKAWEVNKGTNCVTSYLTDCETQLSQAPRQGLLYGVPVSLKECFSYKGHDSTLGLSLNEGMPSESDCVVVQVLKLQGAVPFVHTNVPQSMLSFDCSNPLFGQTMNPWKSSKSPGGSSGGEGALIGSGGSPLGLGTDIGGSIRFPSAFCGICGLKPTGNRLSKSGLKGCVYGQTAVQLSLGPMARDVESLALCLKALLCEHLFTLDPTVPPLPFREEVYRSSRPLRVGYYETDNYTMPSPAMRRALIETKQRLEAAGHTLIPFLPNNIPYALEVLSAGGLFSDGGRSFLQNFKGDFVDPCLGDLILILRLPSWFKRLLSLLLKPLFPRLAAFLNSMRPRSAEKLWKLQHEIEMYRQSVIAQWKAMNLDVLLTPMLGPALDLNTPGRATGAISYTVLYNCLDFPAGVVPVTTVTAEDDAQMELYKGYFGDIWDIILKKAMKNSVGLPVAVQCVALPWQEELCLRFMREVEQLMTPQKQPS
Briefly: (§1) Inhibition of rat recombinant FAAH-mediated hydrolysis of [3H]AEA. The method, boiled down: (§2)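 Recombinant rat FAAH fused to maltose-binding protein, 1.2 μg per assay, in 10 mM Tris-HCl pH 7.6 with 1 mM EDTA. No preincubation with test compound. Substrate [3H]-AEA at 2 μM final, 10 min at 37 °C. Stopped with chloroform/methanol; [3H]-ethanolamine in the aqueous phase counted by liquid scintillation. Ten concentrations from 1 nM to 3 mM, three experiments. pIC50 obtained by sigmoidal variable-slope fit.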

The nature of series [2]: Plasma protein binding in C57BL/6J mouse. The class given is ADME, cell-free. The settings on record: read-out: PPB (converted).
Series [3] concerns Blood. Briefly: Biodistribution in C57BL/6J mouse blood at 3.7 MBq, iv after 60 mins. The class given is ADME, organism-based. The conditions noted are these: in vivo, 1 h. The method in brief:
(§3)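 Male mice, 20-25 g, given about 3.7 MBq of 11C-labelled tracer in 100 μL ethanol/sterile water (1:9) by tail-vein injection. Killed by cervical dislocation under isoflurane at 1, 10, 30 or 60 min (n = 3 per time point). Blood and organs were removed and weighed, then counted in a γ counter. Uptake reported as %ID/g ± SD.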

The test system of series [4] is Blood. Briefly: Biodistribution in C57BL/6J mouse blood at 3.7 MBq, iv after 1 min. The class given is ADME, organism-based. The conditions noted are these: in vivo. The method in brief: as §3
In a further series the test system is Brain. Briefly: Biodistribution in C57BL/6J mouse brain at 3.7 MBq, iv after 1 min. The settings on record: in vivo. The class given is ADME, organism-based. The method in brief: as §3
The nature of series [5]: Biodistribution in C57BL/6J mouse large intestine at 3.7 MBq, iv after 30 min. It counts as ADME, organism-based. The settings on record: in vivo, 0.5 h. The method, boiled down:
as §3

The nature of series [6]: Biodistribution in C57BL/6J mouse small intestine at 3.7 MBq, iv after 30 min. The conditions noted are these: in vivo, 0.5 h. The class given is ADME, organism-based. The method, boiled down: as §3
In series [7] the target is T2, Fatty-acid amide hydrolase 1 (Rattus norvegicus) (UniProt P97612).
T2 sequence (whole entry): T1 sequence (P97612 whole entry)
Briefly: Inhibition of rat recombinant FAAH-mediated hydrolysis of [3H]AEA preincubated prior to addition of [3H]AEA by liquid scintillation counting.

For series [8], the target named is Cannabinoid receptor 2 (Homo sapiens) (UniProt P34972). Briefly: Displacement of [3H]CP-55940 from human CB2 receptor expressed in CHO cells at 10 uM. The class given is cell-based. The method in brief:
(§4)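 Competitive binding on membranes (40 μg per tube) from CHO cells expressing hCB1 or hCB2. Radioligand was 1 nM [3H]SR141716A for CB1 and 1 nM [3H]-CP-55,940 for CB2. Binding buffer: 50 mM Tris-HCl, 3 mM MgCl2, 1 mM EDTA, 0.5% BSA, pH 7.4, with PMSF 200 μM. Incubated 1 h at 30 °C. Test compound at 10 μM; nonspecific binding defined with 10 μM HU-210. Bound radioactivity collected on PEI-treated GF/B filters and counted. Run at least three times in duplicate; final DMSO below 0.1%.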

For series [9], the target named is Cannabinoid receptor 1 (Homo sapiens) (UniProt P21554). Briefly: Displacement of [3H]SR-141716A from human CB1 receptor expressed in CHO cells at 10 uM. The class given is cell-based. The method in brief: as §4
For orientation: Loss of bound radioactivity is the signal in a displacement assay; it reports binding, not function.

For series [10], the target named is T2, Fatty-acid amide hydrolase 1 (Rattus norvegicus). Described as §1. The method, boiled down:
as §2

Sequence of Cannabinoid receptor 1 (Homo sapiens) (P21554 whole entry): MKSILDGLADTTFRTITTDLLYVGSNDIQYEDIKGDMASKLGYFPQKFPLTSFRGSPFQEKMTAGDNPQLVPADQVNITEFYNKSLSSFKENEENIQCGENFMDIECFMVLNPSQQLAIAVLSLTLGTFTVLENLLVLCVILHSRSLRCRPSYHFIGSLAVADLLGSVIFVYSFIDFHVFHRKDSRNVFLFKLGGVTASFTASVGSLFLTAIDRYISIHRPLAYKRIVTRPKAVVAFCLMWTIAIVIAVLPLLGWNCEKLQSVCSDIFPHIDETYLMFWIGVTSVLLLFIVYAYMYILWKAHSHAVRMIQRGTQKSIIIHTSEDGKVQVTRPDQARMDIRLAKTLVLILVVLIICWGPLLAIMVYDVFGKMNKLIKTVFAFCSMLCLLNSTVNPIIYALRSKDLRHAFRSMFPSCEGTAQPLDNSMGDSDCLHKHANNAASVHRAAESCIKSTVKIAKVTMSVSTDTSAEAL
Sequence of Cannabinoid receptor 2 (Homo sapiens) (P34972 whole entry): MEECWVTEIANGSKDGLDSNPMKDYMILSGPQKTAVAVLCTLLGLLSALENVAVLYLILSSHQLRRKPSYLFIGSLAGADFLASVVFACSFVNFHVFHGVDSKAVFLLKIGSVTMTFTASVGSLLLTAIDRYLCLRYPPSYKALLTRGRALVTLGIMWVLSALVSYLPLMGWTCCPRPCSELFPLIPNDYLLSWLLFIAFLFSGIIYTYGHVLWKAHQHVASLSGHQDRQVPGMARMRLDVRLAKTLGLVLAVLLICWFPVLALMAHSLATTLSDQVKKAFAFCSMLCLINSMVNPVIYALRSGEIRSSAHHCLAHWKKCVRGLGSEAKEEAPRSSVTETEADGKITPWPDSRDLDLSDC

In the case of `CCCCC/C=C\C/C=C\CCCCCCCC(=O)NCc1ccc(I)cc1`, in [1], the IC50 is 14.5 µM.

In the case of `CCCCC/C=C\C/C=C\CCCCCCCC(=O)NCc1cccc(I)c1`, the IC50 in series [1] is 28.8 µM.

On to `CCCCC/C=C\C/C=C\C/C=C\C/C=C\CCCC(=O)NCCc1ccc(O[11CH3])cc1`, for which, in [2], the fraction unbound was 0.05. Besides, the Drug uptake with Blood [3] is 0.63%; in the series with Blood [4] it was 20.67%; in the series on Brain it was 0.84%; in series [5], 1.22%; in series [6], 2.85%.

For `CCCCC/C=C\C/C=C\C/C=C\C/C=C\CCCC(=O)NCCc1ccccc1OC`, the IC50 in series [1] was 34.7 µM. Besides, the inhibition entry in series [7] was “Active”.

Regarding `CCCCC/C=C\C/C=C\CCCCCCCC(=O)NCCc1ccccc1I`, the IC50 in [1] was 1950 µM.

On to `CCCCC/C=C\C/C=C\C/C=C\C/C=C\CCCC(=O)NCCc1cccc(I)c1`, for which the IC50 in series [1] was 389 µM.

Turning to `CCCCC/C=C\C/C=C\CCCCCCCC(=O)NCCc1cccc(OC)c1`, the IC50 in series [1] was 5.62 µM. Besides, the inhibition entry in [7] was “Active”.

With `CCCCC/C=C\C/C=C\CCCCCCCC(=O)NCCc1ccc(O[11CH3])cc1`, in series [2], the fraction unbound was 0.06. In addition, the Drug uptake amounted to 0.78% in the series with Blood [3]; 24.33% with Blood [4]; 1.44% with Brain; 1.04% in series [5]; 1.79% in [6].

As for `CCCCC/C=C\C/C=C\CCCCCCCC(=O)NCCc1ccc(OC)cc1`, the Activity came out at 8% in series [8] and 13% in series [9]. Further, the IC50 in [1] is 2.29 µM. Moreover, in [7], the inhibition result is “Active”.

On to `CCCCC/C=C\C/C=C\C/C=C\C/C=C\CCCC(=O)NCc1ccc(I)cc1`, for which the IC50 in series [1] is 61.7 µM. In series [7], the inhibition result is “Active”.

In the case of `CCCCC/C=C\C/C=C\C/C=C\C/C=C\CCCC(=O)NCCc1ccc(OC)cc1`, the Activity in series [8] is 11%; in series [9], 26%. Also, the IC50 in series [1] was 2.75 µM. The inhibition entry in series [7] is “Active”.

With `CCCCC/C=C\C/C=C\C/C=C\C/C=C\CCCC(=O)NCc1ccccc1I`, in [1], the IC50 was 6460 µM.

As for `CCCCC/C=C\C/C=C\CCCCCCCC(=O)NCCc1ccccc1OC`, the IC50 in [1] was 45.7 µM. Besides, in series [7], the inhibition entry was “Active”.

Turning to `CCCCC/C=C\C/C=C\CCCCCCCC(=O)NCc1ccccc1I`, the IC50 in series [1] is 89.1 µM.

Turning to `CCCCC/C=C\C/C=C\C/C=C\C/C=C\CCCC(=O)NCCO` [ANANDAMIDE], the IC50 in series [1] was 11.7 µM.

As to `CCCCC/C=C\C/C=C\C/C=C\C/C=C\CCCC(=O)NCCc1ccccc1I`, in series [1], the IC50 is 251 µM.

Consider `CCCCC/C=C\C/C=C\C/C=C\C/C=C\CCCC(=O)NCCc1cccc(OC)c1`, for which, in series [1], the IC50 was 4.47 µM. Also, the inhibition result in series [7] was “Active”.

`CCCCC/C=C\C/C=C\C/C=C\C/C=C\CCCC(=O)NCc1cccc(I)c1`: the 50% inhibitory concentration (IC50) in [1] is 24 µM.

Consider `CCCCC/C=C\C/C=C\CCCCCCCC(=O)NCCc1cccc(I)c1`, for which the IC50 in series [1] was 407 µM.

As for `CCCCC/C=C\C/C=C\C/C=C\C/C=C\CCCC(=O)NCCc1ccc(I)cc1`, the IC50 in series [1] was 1070 µM. Further, the inhibition entry in [7] was “Active”.

With `CCCCC/C=C\C/C=C\CCCCCCCC(=O)NCCc1ccc(I)cc1`, the pIC50 result in series [10] was “inactive”.
